The values below come from ChEMBL document CHEMBL1139946, “1-Aryl-4,6-dihydropyrazolo[4,3-d][1]benzazepin-5(1H)-ones: a new class of antiproliferative agents with selectivity for human leukemia and breast cancer cell lines” (Eur J Med Chem, 2007).

In general, inhibition refers to the change of the read-out against control, counted positive when it falls. A lower inhibition goes with a weak effect.

Test [1] concerns the target T1, Aurora kinase A (Homo sapiens) (UniProt O14965).
T1 sequence (whole entry): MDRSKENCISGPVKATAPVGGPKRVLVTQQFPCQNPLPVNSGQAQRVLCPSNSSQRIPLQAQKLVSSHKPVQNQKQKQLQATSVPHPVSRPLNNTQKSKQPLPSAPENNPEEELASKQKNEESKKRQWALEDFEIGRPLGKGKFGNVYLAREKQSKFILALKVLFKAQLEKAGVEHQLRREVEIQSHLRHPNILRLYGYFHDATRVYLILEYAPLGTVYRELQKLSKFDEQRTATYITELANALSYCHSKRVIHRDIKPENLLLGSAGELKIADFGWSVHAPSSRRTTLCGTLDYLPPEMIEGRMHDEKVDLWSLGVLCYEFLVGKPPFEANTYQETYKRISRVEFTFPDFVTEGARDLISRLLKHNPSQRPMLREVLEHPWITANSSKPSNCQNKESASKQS
In words: Inhibition of aurora A at 10 uM.

Test [2] has as its target T2, NUAK family SNF1-like kinase 1 (Homo sapiens) (UniProt O60285).
T2 sequence (whole entry): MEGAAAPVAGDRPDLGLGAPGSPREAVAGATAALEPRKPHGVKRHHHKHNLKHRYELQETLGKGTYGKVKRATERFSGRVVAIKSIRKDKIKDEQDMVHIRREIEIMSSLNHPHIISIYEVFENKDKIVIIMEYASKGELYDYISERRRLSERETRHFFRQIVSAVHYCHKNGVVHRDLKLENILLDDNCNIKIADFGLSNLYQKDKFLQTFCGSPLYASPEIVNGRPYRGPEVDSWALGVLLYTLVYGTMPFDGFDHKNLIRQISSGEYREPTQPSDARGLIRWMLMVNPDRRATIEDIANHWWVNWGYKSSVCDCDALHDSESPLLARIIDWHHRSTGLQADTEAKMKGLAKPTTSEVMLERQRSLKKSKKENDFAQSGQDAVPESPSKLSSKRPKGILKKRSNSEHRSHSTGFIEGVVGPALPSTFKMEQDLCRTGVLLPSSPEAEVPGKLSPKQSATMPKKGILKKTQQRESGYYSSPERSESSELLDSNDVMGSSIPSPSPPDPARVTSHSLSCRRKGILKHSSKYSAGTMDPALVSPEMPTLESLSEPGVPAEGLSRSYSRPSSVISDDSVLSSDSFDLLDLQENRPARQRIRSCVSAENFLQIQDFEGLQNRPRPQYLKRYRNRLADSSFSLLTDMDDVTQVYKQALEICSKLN
In words: Inhibition of ARK5 at 10 uM.

In test [3] the target is T3, Serine/threonine-protein kinase PLK4 (Homo sapiens) (UniProt O00444).
T3 sequence (whole entry): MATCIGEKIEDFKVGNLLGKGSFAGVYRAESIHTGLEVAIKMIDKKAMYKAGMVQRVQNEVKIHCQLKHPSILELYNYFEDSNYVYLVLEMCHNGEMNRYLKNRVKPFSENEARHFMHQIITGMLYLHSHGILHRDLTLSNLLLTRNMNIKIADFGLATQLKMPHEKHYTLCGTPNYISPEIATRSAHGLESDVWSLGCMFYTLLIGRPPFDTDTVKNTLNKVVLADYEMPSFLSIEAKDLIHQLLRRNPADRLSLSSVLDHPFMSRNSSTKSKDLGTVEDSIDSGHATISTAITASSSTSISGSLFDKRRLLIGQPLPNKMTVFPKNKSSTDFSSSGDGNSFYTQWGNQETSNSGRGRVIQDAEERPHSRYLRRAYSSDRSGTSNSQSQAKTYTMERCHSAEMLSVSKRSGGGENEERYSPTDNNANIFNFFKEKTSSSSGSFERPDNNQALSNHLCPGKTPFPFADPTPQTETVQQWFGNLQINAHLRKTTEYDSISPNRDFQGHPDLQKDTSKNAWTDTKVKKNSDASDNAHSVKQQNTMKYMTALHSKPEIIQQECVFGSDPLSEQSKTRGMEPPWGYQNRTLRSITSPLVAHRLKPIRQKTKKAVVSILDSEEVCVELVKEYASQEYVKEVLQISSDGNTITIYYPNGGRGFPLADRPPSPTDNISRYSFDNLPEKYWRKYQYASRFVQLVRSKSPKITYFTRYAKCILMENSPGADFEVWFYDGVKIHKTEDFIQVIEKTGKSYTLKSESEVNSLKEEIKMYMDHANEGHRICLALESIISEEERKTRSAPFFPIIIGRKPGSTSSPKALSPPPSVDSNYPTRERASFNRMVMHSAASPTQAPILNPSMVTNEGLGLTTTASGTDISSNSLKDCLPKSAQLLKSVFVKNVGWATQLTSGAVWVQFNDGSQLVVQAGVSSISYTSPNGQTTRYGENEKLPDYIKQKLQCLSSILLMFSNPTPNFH
In words: Inhibition of SAK at 10 uM.

In the next test the test system is SF-268. In words: Antiproliferative activity against human SF268 cells at 100 uM after 48 hrs relative to control. Type of test: functional. The conditions noted are these: SF-268, 48 h. A digest of the protocol: (§1)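 NCI three-cell-line prescreen (MCF7 breast, NCI-H460 non-small cell lung, SF-268 CNS). Cells inoculated and preincubated in microtiter plates, then exposed to test agent at 10^-4 M for 48 h. Alamar blue end-point read-out. Growth of treated cells expressed as percent of untreated control cells.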

Test [4] deals with Aurora kinase B (Homo sapiens) (UniProt Q96GD4). In words: Inhibition of aurora B at 10 uM.
Chain of Aurora kinase B (Homo sapiens) (Q96GD4 whole entry): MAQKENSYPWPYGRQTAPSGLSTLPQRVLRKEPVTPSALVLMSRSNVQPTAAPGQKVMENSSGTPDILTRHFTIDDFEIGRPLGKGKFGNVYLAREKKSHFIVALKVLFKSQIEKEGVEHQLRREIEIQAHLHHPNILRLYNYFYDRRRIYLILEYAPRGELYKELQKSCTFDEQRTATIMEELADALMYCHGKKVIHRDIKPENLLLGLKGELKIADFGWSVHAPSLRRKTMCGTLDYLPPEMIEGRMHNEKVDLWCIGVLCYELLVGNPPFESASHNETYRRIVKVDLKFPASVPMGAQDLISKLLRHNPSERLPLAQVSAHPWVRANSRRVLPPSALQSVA
The target in test [5] is Focal adhesion kinase 1 (Homo sapiens) (UniProt Q05397). In words: Inhibition of FAK at 10 uM.
Chain of Focal adhesion kinase 1 (Homo sapiens) (Q05397 2-1052 limits assumed): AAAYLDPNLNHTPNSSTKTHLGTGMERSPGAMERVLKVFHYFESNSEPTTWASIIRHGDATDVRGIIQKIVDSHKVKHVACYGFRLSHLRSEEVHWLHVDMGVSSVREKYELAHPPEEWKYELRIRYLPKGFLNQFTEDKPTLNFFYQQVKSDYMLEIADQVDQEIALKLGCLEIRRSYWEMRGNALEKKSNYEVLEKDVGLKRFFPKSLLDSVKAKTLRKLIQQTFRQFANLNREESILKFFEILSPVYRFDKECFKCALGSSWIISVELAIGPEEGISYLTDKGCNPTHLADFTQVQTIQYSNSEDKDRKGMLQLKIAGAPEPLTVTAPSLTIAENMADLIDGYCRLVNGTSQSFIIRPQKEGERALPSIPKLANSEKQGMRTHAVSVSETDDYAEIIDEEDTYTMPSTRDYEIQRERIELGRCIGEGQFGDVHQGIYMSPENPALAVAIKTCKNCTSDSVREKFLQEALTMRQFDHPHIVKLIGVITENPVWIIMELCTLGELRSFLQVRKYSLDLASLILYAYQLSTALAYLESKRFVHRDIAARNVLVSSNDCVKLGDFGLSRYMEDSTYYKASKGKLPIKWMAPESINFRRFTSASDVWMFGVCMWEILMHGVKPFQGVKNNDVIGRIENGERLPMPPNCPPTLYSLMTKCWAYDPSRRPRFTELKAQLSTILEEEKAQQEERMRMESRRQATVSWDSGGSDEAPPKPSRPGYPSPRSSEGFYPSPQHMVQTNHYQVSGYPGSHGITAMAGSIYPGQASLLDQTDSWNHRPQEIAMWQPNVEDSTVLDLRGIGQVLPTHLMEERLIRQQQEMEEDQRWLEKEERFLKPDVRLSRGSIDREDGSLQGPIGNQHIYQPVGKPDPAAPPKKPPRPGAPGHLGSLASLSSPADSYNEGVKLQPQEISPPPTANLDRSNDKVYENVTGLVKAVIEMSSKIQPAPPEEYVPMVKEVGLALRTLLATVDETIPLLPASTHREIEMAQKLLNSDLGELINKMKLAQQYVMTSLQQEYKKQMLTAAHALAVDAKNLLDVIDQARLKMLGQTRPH
A further test deals with MCF7. In words: Antiproliferative activity against human MCF7 cells at 100 uM after 48 hrs relative to control. Type of test: functional. The conditions noted are these: MCF7, 48 h. A digest of the protocol:
as §1

A further test is filed under the species Homo sapiens. In words: Inhibition of CDK4/cyclinD1 at 10 uM.
The target of test [6] is Receptor tyrosine-protein kinase erbB-2 (Homo sapiens) (UniProt P04626). In words: Inhibition of ERBB2 at 10 uM.
Chain of Receptor tyrosine-protein kinase erbB-2 (Homo sapiens) (P04626 whole entry): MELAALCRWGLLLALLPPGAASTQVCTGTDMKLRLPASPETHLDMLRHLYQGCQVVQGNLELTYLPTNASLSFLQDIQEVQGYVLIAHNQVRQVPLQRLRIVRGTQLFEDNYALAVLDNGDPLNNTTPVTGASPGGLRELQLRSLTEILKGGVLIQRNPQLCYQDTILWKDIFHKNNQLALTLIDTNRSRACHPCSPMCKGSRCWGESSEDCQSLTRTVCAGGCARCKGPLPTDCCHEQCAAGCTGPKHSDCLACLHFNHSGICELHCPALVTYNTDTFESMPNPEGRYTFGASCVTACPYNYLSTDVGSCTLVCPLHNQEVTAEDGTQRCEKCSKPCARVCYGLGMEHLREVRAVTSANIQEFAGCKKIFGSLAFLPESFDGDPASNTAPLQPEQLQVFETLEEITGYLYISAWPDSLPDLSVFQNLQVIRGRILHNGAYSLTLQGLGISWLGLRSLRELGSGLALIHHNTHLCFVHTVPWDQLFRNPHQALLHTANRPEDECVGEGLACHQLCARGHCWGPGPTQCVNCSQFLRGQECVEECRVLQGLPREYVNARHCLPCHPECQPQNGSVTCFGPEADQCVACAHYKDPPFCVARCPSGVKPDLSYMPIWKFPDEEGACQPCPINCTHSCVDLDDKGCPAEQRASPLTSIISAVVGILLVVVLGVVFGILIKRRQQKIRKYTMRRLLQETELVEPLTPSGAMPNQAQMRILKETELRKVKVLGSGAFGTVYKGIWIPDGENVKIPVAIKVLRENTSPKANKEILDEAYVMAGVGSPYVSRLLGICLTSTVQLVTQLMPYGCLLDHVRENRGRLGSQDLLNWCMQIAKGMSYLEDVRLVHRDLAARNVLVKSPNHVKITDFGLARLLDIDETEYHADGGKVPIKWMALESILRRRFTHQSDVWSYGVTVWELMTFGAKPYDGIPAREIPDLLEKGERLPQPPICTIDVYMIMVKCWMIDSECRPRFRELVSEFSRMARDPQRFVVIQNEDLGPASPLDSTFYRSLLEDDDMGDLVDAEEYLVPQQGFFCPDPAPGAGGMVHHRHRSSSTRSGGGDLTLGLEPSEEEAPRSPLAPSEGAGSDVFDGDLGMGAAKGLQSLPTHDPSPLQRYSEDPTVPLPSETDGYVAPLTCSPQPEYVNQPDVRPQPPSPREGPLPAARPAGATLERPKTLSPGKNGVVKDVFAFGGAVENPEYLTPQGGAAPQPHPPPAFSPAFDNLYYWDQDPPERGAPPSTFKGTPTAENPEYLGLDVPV

SMILES strings stand for the structures.

For `O=C1Cc2cnn(-c3cccc(Cl)c3)c2-c2ccccc2N1`, the inhibition in test [1] was less than 40%; in [2], less than 40%; in test [3], less than 40%; in test [4], less than 40%; in test [5], less than 40%; in the test filed under Homo sapiens, greater than 40%. In [6], this compound came in with an inhibition of less than 40%. The growth, % of control at 100 µM with SF-268 worked out at 101%; in the test with MCF7, 64%.
Turning to `O=C1Cc2cnn(-c3ccc(C(F)(F)F)cc3)c2-c2ccccc2N1`, the inhibition (in [1]; in test [2]; in test [3]; in test [4]; in test [5]; in the test filed under Homo sapiens) was less than 40% throughout. This compound registered an inhibition in test [6] of less than 40%. Besides, the growth, % of control at 100 µM in the test with MCF7 is 52%.
As for `O=C1Cc2cnn(-c3ccccc3Br)c2-c2ccccc2N1`, the inhibition (in [1]; in test [2]; in [3]; in test [4]; in test [5]; in the test filed under Homo sapiens) was less than 40% in each case. Moreover, in [6], the inhibition is less than 40%. Also, the growth, % of control at 100 µM in the test with SF-268 worked out at 87%; with MCF7 it was 69%.
In the case of `O=C1Cc2cnn(-c3ccccc3Cl)c2-c2ccccc2N1`, the inhibition (in test [1]; in test [2]; in test [3]; in [4]; in test [5]; in the test filed under Homo sapiens) was less than 40% throughout. The inhibition in [6] was less than 40%. Further, the growth, % of control at 100 µM in the test with SF-268 stood at 71%; in the test on MCF7, 66%.
As to `Cc1ccccc1-n1ncc2c1-c1ccccc1NC(=O)C2`, the inhibition (in test [1]; in test [2]; in test [3]; in test [4]; in [5]; in the test listed under Homo sapiens) was less than 40% in each case. In addition, the inhibition in [6] was less than 40%. Moreover, the growth, % of control at 100 µM turned out to be 98% in the test with SF-268 and 64% in the test with MCF7.
As to `O=C1Cc2cnn(-c3ccc([N+](=O)[O-])cc3)c2-c2ccccc2N1`, the inhibition (in [1]; in [2]; in test [3]; in test [4]; in test [5]; in the test listed under Homo sapiens) was less than 40% each time. The inhibition in test [6] is less than 40%. The growth, % of control at 100 µM in the test with SF-268 worked out at 62%; in the test on MCF7, 55%.
As to `O=C1Cc2cnn(-c3ccccc3)c2-c2ccccc2N1`, the inhibition (in [1]; in test [2]; in [3]; in test [4]; in [5]; in the test filed under Homo sapiens) was less than 40% each time. Moreover, in test [6], the inhibition is less than 40%. The growth, % of control at 100 µM in the test on SF-268 worked out at 90%; in the test with MCF7 it was 55%.
As for `O=C1Cc2cnn(-c3ccc(F)cc3F)c2-c2ccccc2N1`, the inhibition (in test [1]; in test [2]; in [3]; in [4]; in [5]; in the test listed under Homo sapiens) was less than 40% each time. In test [6], this compound came in with an inhibition of less than 40%. For the same compound, the growth, % of control at 100 µM stood at 98% in the test on SF-268 and 61% with MCF7.
On to `O=C1Cc2cnn(-c3ccccc3F)c2-c2ccccc2N1`, for which the inhibition (in [1]; in test [2]; in [3]; in test [4]; in [5]; in the test filed under Homo sapiens) was less than 40% each time. This compound also came in with an inhibition in [6] of less than 40%. For the same compound, the growth, % of control at 100 µM was found to be 98% in the test on SF-268 and 66% with MCF7.
As for `O=C1Cc2cnn(-c3ccc(Cl)cc3)c2-c2ccccc2N1`, the inhibition (in test [1]; in test [2]; in test [3]; in test [4]; in test [5]; in the test listed under Homo sapiens) was less than 40% in each case. In [6], this compound came in with an inhibition of less than 40%. Moreover, the growth, % of control at 100 µM is 80% with SF-268 and 54% in the test with MCF7.
For the compound `COc1ccc(-n2ncc3c2-c2ccccc2NC(=O)C3)cc1`, the inhibition (in test [1]; in [2]; in [3]; in test [4]; in test [5]; in the test listed under Homo sapiens) was less than 40% in each case. This compound also showed an inhibition in [6] of less than 40%. Further, the growth, % of control at 100 µM in the test on SF-268 came to 88%; in the test with MCF7, 60%.
For the compound `O=C1Cc2cnn(-c3cc(Cl)cc(Cl)c3)c2-c2ccccc2N1`, the inhibition (in test [1]; in test [2]; in test [3]; in test [4]; in [5]; in the test filed under Homo sapiens) was less than 40% each time. Besides, the inhibition in [6] is less than 40%. Also, the growth, % of control at 100 µM with SF-268 worked out at 62%; in the test on MCF7 it was 40%.
For the compound `Cc1ccc(-n2ncc3c2-c2ccccc2NC(=O)C3)cc1`, the inhibition (in [1]; in test [2]; in [3]; in test [4]; in [5]; in the test filed under Homo sapiens) was less than 40% in each case. This compound gave an inhibition in test [6] of less than 40%. For the same compound, the growth, % of control at 100 µM in the test with SF-268 was determined as 95%; in the test on MCF7 it was 57%.
For `CC(C)(C)c1ccc(-n2ncc3c2-c2ccccc2NC(=O)C3)cc1`, the inhibition (in [1]; in test [2]; in [3]; in test [4]; in test [5]; in the test filed under Homo sapiens) was less than 40% in each case. The compound further showed an inhibition in test [6] of less than 40%. Also, the growth, % of control at 100 µM in the test with MCF7 was 130%.
Regarding `O=C1Cc2cnn(-c3ccc(Br)cc3)c2-c2ccccc2N1`, the inhibition (in test [1]; in [2]; in test [3]; in test [4]; in test [5]; in the test filed under Homo sapiens) was less than 40% throughout. Also, the inhibition in test [6] was less than 40%. Further, the values for the growth, % of control at 100 µM in the test with SF-268 and with MCF7 were 98% and 51%, respectively.
